What was measured:
[1] = assay type: in vivo, female nu/nu mice
In short: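 Nude mice carrying subcutaneous MIAPaCa-2 xenografts (1 × 10^7 cells, left inguinal) were dosed once with 40 mg/kg i.p. when tumours reached 100 mg, n=3 per group. Vehicle was PEG400–EtOH–saline (57.1:14.3:28.6). Retro-orbital plasma and necropsy tissues taken at 0–24 h. Urine and feces collected over 24 h in metabolic cages. Tissues homogenized in PBS, methanol-extracted and measured by HPLC-DAD.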

[2] = Bench-top stability in mouse plasma and tissue homogenates at 25°C; assay type: in vitro ADME; conditions: plasma and most tissue homogenates except for liver
[3] = Stock solution stability at room temperature; assay type: physicochemical; conditions: room temperature (25°C), 24 h; 324 and 3240 ng/mL
In short: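 Stock solutions of analyte and internal standard, at 324 and 3240 ng/mL, tested fresh and after storage at 25°C. Tested at 6, 12 and 24 h after preparation, using the same extraction and C18 HPLC-DAD (295 nm) procedure.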

[4] = Homogenization stability in mouse tissues; assay type: in vitro ADME; conditions: homogenized
In short: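 Compound at 324 and 3240 ng/mL injected into equal weights of blank mouse tissue, kept inside the organ. Tissue homogenized in two volumes (v/w) PBS on ice, extracted at once by methanol precipitation and analysed immediately. Analysis by C18 HPLC-DAD at 295 nm. Recovery given as percent of initial concentration.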

[5] = Short- and long-term stability in mouse plasma; assay type: in vitro ADME; conditions: for compound remaining intact in mouse plasma: 4°C
In short: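 Mouse plasma spiked at 324 and 3240 ng/mL, analysed in duplicate. Short-term storage at 37°C (2, 4, 6, 8, 12, 24 h) or 4°C (4, 8, 12, 24 h); long-term storage at −80°C for 2–8 weeks. Samples then methanol-extracted and analysed by HPLC-DAD. Results given as percent of freshly prepared samples.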

[6] = Nonspecific binding to container surface; assay type: physicochemical, mouse
In short: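 Sequential transfer test. Plasma or tissue homogenate spiked at 324 or 3240 ng/mL was poured, without a pipette, through four identical clean tubes in turn. Solution stood 5–20 min at room temperature in each donor tube for adsorption. 100 μL taken from each tube and measured by the same extraction and HPLC-DAD method.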

[7] = test system: hepatic microsomal S9 fractions from CD2F1 mice; test: S9 metabolism in vitro; assay type: in vitro ADME; conditions: mouse S9, 60 min incubation, 37°C
In short: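 Hepatic S9 fraction from CD2F1 mice, containing phase I and II enzymes and cofactors, incubated with compound. Compound added as a 3240 ng/mL DMSO solution (not final concentration) into cold 100 mM Tris, pH 7.4. Duplicate portions taken at 0, 15, 30, 45 and 60 min and analysed for intact compound by HPLC, against a no-S9 control.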

mouse plasma proteins = test: Plasma protein binding by micro-ultrafiltration; assay type: in vitro ADME; conditions: 37°C, 1 h
In short: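 Mouse plasma spiked at 324 and 3240 ng/mL and held at 37°C for 1 h; PBS used as control matrix. Micro-ultrafiltration by centrifugation at 2000g until dry. Filtrate (free, F) and unfiltered solution (total, T) each assayed in triplicate by HPLC, and filter-bound amount (X) also measured. Percent bound = [(T−F−X)/T]×100.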

pancreatic cancer cells = conditions: ref: our previous studies; cited from earlier work
Freeze–thaw stability = assay type: in vitro ADME
In short: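 Samples at 324 and 3240 ng/mL, run in triplicate. Each cycle was 24 h at −20°C, then unassisted thawing at room temperature, then refreezing; three cycles in total. Samples then extracted with methanol (0.04% formic acid) on ice and analysed by reversed-phase HPLC-DAD at 295 nm. Final concentration expressed as percent of initial.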

tumor growth = conditions: 40 mg/kg intraperitoneal; ref: our previous studies; cited from earlier work
[8] = female, nu/nu, mouse, plasma, intraperitoneal, 40 mg/kg

COc1ccc2[nH]c3c(-c4cccc5ccccc45)nccc3c2c1 [SP-141, 6-methoxy-1-(naphthalen-1-yl)-9H-pyrido[3,4-b]indole]
order of highest overall concentrations in tissues ([1]; 40 mg/kg i.p. single dose): spleen > lungs > liver > kidney > brain > tumor > muscle > heart | concentration in plasma ([1]; 40 mg/kg i.p. single dose, 6 h): undetectable | detection in tumor tissue ([1]; 40 mg/kg i.p., 24 h after administration, low concentrations): could be detected | excretion of parent compound in urine and feces ([1]; 40 mg/kg i.p., 24 h collection, data not shown): minimally excreted | half-life in plasma ([1]; 40 mg/kg i.p., tumor-bearing nude mice): short half-life | concentration at 10 min [1, 8]: ~3000 ng/mL | concentration at 4 h [1, 8]: 200 ng/mL | bench-top stability [2]: relatively stable | stock solution stability [3]: unchanged | recovery at 324 ng/mL ([4]; blank brain tissue): 91.3 ± 0.98% | recovery at 3240 ng/mL ([4]; blank brain tissue): 101 ± 1.45% | recovery at 324 ng/mL ([4]; blank heart tissue): 81.8 ± 4.47% | recovery at 3240 ng/mL ([4]; blank heart tissue): 86.6 ± 1.39% | recovery at 324 ng/mL ([4]; blank kidney tissue): 82.5 ± 2.6% | recovery at 3240 ng/mL ([4]; blank kidney tissue): 87.8 ± 1.36% | recovery at 324 ng/mL ([4]; blank liver tissue): 86.7 ± 1.36% | recovery at 3240 ng/mL ([4]; blank liver tissue): 89.22 ± 0.77% | recovery at 324 ng/mL ([4]; blank lung tissue): 89 ± 1.57% | recovery at 3240 ng/mL ([4]; blank lung tissue): 93.3 ± 1.02% | recovery at 324 ng/mL ([4]; blank muscle tissue): 97.18 ± 0.9% | recovery at 3240 ng/mL ([4]; blank muscle tissue): 97.5 ± 1.47% | recovery at 324 ng/mL ([4]; blank spleen tissue): 93 ± 5.2% | recovery at 3240 ng/mL ([4]; blank spleen tissue): 99.7 ± 1.15% | recovery at 324 ng/mL ([4]; blank tumor tissue): 99.61 ± 0.79% | recovery at 3240 ng/mL ([4]; blank tumor tissue): 99.12 ± 0.19% | compound remaining intact in mouse plasma ([5]; 24 h, 324 ng/mL): 95.9% | compound remaining intact in mouse plasma ([5]; 24 h, 3240 ng/mL): 94.3% | compound remaining in mouse plasma ([5]; 37°C, 24 h, both 324 and 3240 ng/mL): more than 77% | compound remaining in mouse plasma ([5]; −80°C, 8 weeks, 324 ng/mL): 95.7% | compound remaining in mouse plasma ([5]; −80°C, 8 weeks, 3240 ng/mL): 98.7% | Recovery (%) ± SD (%), nonspecific binding ([6]; Brain, 324 ng/mL): 96.29 ± 2.54% | Recovery (%) ± SD (%), nonspecific binding ([6]; Brain, 3240 ng/mL): 100.58 ± 0.81% | Recovery (%) ± SD (%), nonspecific binding ([6]; Heart, 324 ng/mL): 100.41 ± 0.27% | Recovery (%) ± SD (%), nonspecific binding ([6]; Heart, 3240 ng/mL): 98.82 ± 0.38% | Recovery (%) ± SD (%), nonspecific binding ([6]; Kidney, 324 ng/mL): 99.88 ± 3.11% | Recovery (%) ± SD (%), nonspecific binding ([6]; Kidney, 3240 ng/mL): 97.13 ± 1.04% | Recovery (%) ± SD (%), nonspecific binding ([6]; Liver, 324 ng/mL): 104.91 ± 6.65% | Recovery (%) ± SD (%), nonspecific binding ([6]; Liver, 3240 ng/mL): 99.69 ± 1.38% | Recovery (%) ± SD (%), nonspecific binding ([6]; Lungs, 324 ng/mL): 96.64 ± 2.24% | Recovery (%) ± SD (%), nonspecific binding ([6]; Lungs, 3240 ng/mL): 99.99 ± 0.21% | Recovery (%) ± SD (%), nonspecific binding ([6]; Muscle, 324 ng/mL): 101.12 ± 2.33% | Recovery (%) ± SD (%), nonspecific binding ([6]; Muscle, 3240 ng/mL): 99.19 ± 1.01% | Recovery (%) ± SD (%), nonspecific binding ([6]; Plasma, 324 ng/mL): 98.95 ± 1.49% | Recovery (%) ± SD (%), nonspecific binding ([6]; Plasma, 3240 ng/mL): 100.49 ± 0.04% | Recovery (%) ± SD (%), nonspecific binding ([6]; Spleen, 324 ng/mL): 99.54 ± 2.10% | Recovery (%) ± SD (%), nonspecific binding ([6]; Spleen, 3240 ng/mL): 99.99 ± 0.22% | Recovery (%) ± SD (%), nonspecific binding ([6]; Tumor, 324 ng/mL): 96.84 ± 2.30% | Recovery (%) ± SD (%), nonspecific binding ([6]; Tumor, 3240 ng/mL): 99.20 ± 0.57% | compound metabolized by phase II components [7]: 18.8% | bound to proteins in mouse plasma (mouse plasma proteins; 324 ng/mL): 57.23% | bound to proteins in mouse plasma (mouse plasma proteins; 3240 ng/mL): 62.61% | effective level against pancreatic cancer cells in vitro (pancreatic cancer cells): submicromolar | percentage of remaining concentration after three freeze–thaw cycles (Freeze–thaw stability; 324 ng/mL): 98.24 ± 0.69% | percentage of remaining concentration after three freeze–thaw cycles (Freeze–thaw stability; 3240 ng/mL): 97.44 ± 1.53% | effect on tumor growth in vivo (tumor growth): suppresses the tumor growth | host toxicity in vivo (tumor growth): no significant host toxicity

COc1ccc2c(c1)[nH]c1c(-c3ccc4ccccc4c3)nccc12 [SP-157, 7-methoxy-1-(naphthalen-2-yl)-9H-pyrido[3,4-b]indole, reference compound]
stock solution stability [3]: unchanged
